For test [1], the target named is Epidermal growth factor receptor (Homo sapiens, UniProt P00533, L858R/T790M). As to the kind of experiment: Inhibition of EGFR L858R/T790M mutant (unknown origin) expressed in baculovirus expression system by ELISA. (An ELISA detects its analyte on a solid surface through an enzyme-linked reagent.)
Test [2] addresses Epidermal growth factor receptor (Homo sapiens, UniProt P00533). Kind of test: Inhibition of wild type EGFR (unknown origin) expressed in baculovirus expression system by ELISA.
Test [3] is filed under the species Homo sapiens. Kind of test: Selectivity ratio, ratio of IC50 for inhibition of wild type EGFR (unknown origin) to IC50 for inhibition of EGFR L858R/T790M mutant (unknown origin). In outline: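 EGFR WT and L858R/T790M kinase domains expressed in a baculovirus system and purified on Ni-NTA. Kinase activity measured by ELISA-based EGFR tyrosine kinase assay; at least three independent determinations, mean ± SD.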

The target of test [4] is Epidermal growth factor receptor (Homo sapiens, UniProt P00533, T790M). As to the kind of experiment: Inhibition of EGFR T790M mutant (unknown origin) expressed in baculovirus expression system by ELISA.
For test [5], the system named is NCI-H1975. Kind of test: Antiproliferative activity against human NCI-H1975 cells harboring EGFR L858R/T790M double mutant assessed as inhibition of cell proliferation incubated for 72 hrs by sulforhodamine B colorimetric assay. Type of test: functional, cell-based. The note with it: NCI-H1975, 72 h. A general note: Sulforhodamine B stains cellular protein and so reports cell mass.

In test [6] the test system is A-431. Kind of test: Antiproliferative activity against human A-431 cells harboring wild type EGFR assessed as inhibition of cell proliferation incubated for 72 hrs by sulforhodamine B colorimetric assay. It is filed as functional, cell-based. The note with it: A-431, 72 h.

From ChEMBL document CHEMBL5260822, “Structure-based design and synthesis of 2,4-diaminopyrimidines as EGFR L858R/T790M selective inhibitors for NSCLC” (Eur J Med Chem, 2017) come the findings set out here.

Sequence of Epidermal growth factor receptor (Homo sapiens, UniProt P00533, L858R/T790M) (P00533 25-1210 T790M/L858R limits assumed): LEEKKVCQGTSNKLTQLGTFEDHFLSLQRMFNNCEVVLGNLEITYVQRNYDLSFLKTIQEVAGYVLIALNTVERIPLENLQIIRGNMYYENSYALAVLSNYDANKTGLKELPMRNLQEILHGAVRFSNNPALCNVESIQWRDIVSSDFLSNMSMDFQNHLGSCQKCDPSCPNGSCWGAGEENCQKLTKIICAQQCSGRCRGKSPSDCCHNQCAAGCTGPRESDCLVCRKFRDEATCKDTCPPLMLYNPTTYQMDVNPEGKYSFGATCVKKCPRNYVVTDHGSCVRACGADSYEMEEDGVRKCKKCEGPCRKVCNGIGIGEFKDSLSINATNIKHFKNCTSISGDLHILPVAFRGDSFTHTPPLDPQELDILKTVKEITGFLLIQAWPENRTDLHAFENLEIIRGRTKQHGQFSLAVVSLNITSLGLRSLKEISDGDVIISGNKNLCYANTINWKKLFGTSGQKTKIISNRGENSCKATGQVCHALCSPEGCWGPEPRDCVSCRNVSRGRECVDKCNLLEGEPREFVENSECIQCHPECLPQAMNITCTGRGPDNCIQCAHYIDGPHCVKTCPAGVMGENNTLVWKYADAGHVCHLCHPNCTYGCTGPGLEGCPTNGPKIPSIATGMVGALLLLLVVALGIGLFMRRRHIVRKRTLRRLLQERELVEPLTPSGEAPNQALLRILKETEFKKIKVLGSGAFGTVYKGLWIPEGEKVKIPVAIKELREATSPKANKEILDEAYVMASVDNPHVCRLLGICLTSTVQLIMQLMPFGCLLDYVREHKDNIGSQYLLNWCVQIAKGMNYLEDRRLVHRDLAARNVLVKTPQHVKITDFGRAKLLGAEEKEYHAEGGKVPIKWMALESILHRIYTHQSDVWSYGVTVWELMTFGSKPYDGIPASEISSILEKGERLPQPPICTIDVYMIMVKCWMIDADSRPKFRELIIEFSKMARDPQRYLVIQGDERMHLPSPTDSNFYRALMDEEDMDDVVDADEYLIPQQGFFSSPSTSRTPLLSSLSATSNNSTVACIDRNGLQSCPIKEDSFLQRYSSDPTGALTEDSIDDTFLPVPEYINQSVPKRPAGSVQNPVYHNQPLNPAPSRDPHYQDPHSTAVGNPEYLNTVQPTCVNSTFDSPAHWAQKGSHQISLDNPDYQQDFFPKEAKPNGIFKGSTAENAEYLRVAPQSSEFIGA
Sequence of Epidermal growth factor receptor (Homo sapiens, UniProt P00533, T790M) (P00533 25-1210 T790M limits assumed): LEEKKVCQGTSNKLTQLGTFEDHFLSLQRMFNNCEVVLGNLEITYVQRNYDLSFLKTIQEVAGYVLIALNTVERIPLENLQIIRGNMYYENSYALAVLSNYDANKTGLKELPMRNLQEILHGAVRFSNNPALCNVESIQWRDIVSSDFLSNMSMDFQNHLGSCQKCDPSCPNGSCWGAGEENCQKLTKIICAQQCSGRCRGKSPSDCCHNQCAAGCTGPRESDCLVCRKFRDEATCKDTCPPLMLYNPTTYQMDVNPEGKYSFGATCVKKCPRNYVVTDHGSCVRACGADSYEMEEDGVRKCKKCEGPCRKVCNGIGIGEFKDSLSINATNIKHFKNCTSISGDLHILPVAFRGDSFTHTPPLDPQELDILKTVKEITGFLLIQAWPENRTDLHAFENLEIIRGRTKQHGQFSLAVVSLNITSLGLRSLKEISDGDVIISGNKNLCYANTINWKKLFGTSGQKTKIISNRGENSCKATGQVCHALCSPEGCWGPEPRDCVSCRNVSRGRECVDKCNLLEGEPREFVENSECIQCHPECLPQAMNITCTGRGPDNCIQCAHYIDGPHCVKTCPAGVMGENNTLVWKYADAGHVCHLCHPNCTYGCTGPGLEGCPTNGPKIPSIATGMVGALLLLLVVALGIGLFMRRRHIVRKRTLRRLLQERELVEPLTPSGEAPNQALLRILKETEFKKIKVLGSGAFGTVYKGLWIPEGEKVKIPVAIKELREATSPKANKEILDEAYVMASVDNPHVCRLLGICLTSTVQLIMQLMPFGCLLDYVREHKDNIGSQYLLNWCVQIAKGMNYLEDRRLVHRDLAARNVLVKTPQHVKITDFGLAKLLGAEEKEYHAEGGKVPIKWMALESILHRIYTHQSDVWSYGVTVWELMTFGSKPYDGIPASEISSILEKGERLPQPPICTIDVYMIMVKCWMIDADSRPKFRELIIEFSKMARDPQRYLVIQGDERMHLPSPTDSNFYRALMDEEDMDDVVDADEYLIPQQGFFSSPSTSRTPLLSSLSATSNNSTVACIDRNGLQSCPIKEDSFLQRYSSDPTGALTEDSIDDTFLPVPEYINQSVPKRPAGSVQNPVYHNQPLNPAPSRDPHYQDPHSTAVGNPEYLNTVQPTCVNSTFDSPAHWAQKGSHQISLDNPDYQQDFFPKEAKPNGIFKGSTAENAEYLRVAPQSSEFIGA
Sequence of Epidermal growth factor receptor (Homo sapiens, UniProt P00533) (P00533 whole entry, the tested form may be a part): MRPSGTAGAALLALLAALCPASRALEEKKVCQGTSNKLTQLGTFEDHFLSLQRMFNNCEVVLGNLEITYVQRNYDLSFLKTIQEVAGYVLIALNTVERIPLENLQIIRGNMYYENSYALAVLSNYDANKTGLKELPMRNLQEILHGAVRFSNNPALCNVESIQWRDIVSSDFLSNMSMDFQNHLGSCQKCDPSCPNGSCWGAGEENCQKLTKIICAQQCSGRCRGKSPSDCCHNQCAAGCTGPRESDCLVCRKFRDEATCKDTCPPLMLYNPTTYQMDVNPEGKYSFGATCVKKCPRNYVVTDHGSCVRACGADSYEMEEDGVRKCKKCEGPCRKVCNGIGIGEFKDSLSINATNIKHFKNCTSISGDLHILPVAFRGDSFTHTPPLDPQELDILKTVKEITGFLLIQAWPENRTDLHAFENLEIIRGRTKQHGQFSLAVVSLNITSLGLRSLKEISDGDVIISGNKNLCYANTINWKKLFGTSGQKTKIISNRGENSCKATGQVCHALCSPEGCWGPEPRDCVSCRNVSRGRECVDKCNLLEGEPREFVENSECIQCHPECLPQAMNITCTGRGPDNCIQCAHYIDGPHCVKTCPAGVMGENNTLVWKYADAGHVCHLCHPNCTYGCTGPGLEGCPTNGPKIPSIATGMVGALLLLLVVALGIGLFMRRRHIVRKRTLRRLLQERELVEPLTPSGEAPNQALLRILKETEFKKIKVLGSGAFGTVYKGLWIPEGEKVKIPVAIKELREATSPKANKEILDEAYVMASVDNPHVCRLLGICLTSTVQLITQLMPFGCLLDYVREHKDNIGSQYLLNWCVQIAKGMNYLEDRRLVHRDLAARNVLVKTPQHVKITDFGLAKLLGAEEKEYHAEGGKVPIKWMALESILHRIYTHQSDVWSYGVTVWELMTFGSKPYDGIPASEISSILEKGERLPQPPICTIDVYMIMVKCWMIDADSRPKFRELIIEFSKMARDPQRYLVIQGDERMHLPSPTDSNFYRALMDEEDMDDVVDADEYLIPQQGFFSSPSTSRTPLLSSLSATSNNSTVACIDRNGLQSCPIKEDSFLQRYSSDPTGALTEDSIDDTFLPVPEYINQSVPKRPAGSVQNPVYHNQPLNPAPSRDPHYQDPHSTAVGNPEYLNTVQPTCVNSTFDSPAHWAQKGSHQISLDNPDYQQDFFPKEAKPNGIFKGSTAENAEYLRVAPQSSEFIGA

Broadly, the IC50 is the concentration that gives 50% inhibition. Regarding `CN1CCN(c2ccc(Nc3ncc(Br)c(Nc4ccc5c(c4)CCC5)n3)cc2)CC1`, the IC50 in test [1] amounted to 35 nM; in test [2] it was 6800 nM. Moreover, the Ratio IC50 in test [3] came out at 194.
In the case of `Cc1cnc(Nc2ccc(N3CCN(C)CC3)cc2)nc1Nc1ccc2[nH]ccc2c1`, the concentration for half-maximal inhibition (IC50) is 197 nM in test [4], 171 nM in test [1] and over 1000 nM in test [2].
For `CN1CCN(c2ccc(Nc3nccc(Nc4ccc5[nH]ccc5c4)n3)cc2)CC1` the same measures were 100 nM, 220 nM and 49 nM.
Regarding `CC(=O)N1CCc2ccc(Nc3nc(Nc4ccc(N5CCN(C)CC5)cc4)ncc3Br)cc21`, the IC50 in test [1] came to 8600 nM; in test [2], 5700 nM.
`CN1CCN(c2ccc(Nc3ncc(Cl)c(Nc4ccc5[nH]ccc5c4)n3)cc2)CC1`: the results for the IC50 in test [4], in test [1] and in test [2] were 105 nM, 46 nM and 557 nM, respectively.
With `C=CC(=O)Nc1cc(Nc2ncc(Br)c(Nc3ccc4cc[nH]c4c3)n2)ccc1N(C)CCN(C)C`, the IC50 in test [1] is 200 nM; in test [2] it was 8.7 nM; in test [5], 111 nM; in test [6] it was 143 nM.
Take `CN1CCN(c2ccc(Nc3ncc(Br)c(Nc4ccc5cc[nH]c5c4)n3)cc2)CC1`: the IC50 in test [1] stood at 19 nM; in test [2] it was 1400 nM. Further, the Ratio IC50 in test [3] came to 74.
In the same order, the values of `CN1CCN(c2ccc(Nc3ncc(Br)c(Nc4ccc5ccn(C)c5c4)n3)cc2)CC1` are 21 nM, 1300 nM and 62.
`CN1CCN(c2ccc(Nc3ncc(Br)c(Nc4ccc5[nH]ccc5c4)n3)cc2)CC1`: the IC50 is 53 nM in test [4], 35 nM in test [1] and over 1000 nM in test [2]. For the same molecule, the Ratio IC50 in test [3] was 23.
With `C=CC(=O)Nc1cc(Nc2ncc(Br)c(Nc3ccc4cc[nH]c4c3)n2)ccc1N1CCN(C)CC1`, the IC50 worked out at 16.4 nM in test [1], 234 nM in test [2], 451 nM in test [5] and 108 nM in test [6].
For `CN1CCN(c2ccc(Nc3ncc(Br)c(Nc4ccc5nccnc5c4)n3)cc2)CC1`, the 50% inhibitory concentration (IC50) in test [1] was found to be 236 nM; in test [2] it was 408 nM. Besides, the Ratio IC50 in test [3] was 2.
With `C=CC(=O)Nc1cc(Nc2ncc(Br)c(Nc3ccc4ccn(C)c4c3)n2)ccc1N1CCN(C)CC1`, the results for the half-inhibitory concentration (IC50) in test [5] and in test [6] were 190 nM and 200 nM, respectively.
As for `CN1CCN(c2ccc(Nc3ncc(Br)c(Nc4ccc5ncccc5c4)n3)cc2)CC1`, the IC50 in test [1] is 7800 nM; in test [2], over 10000 nM.
For `COc1cnc(Nc2ccc(N3CCN(C)CC3)cc2)nc1Nc1ccc2[nH]ccc2c1`, the IC50 in test [4] is 224 nM; in test [1], 155 nM; in test [2] it was over 1000 nM.
`CC(=O)N1CCc2cc(Nc3nc(Nc4ccc(N5CCN(C)CC5)cc4)ncc3Br)ccc21`: the values for the IC50 in test [1] and in test [2] were 6000 nM and 14300 nM, respectively. In addition, the Ratio IC50 in test [3] turned out to be 2.
On to `CN1CCN(c2ccc(Nc3ncc(Br)c(Nc4ccc5[nH]ncc5c4)n3)cc2)CC1`, for which the values for the IC50 in test [1] and in test [2] were 39 nM and 393 nM, respectively. For the same molecule, the Ratio IC50 in test [3] stood at 10.
`CN1CCN(c2ccc(Nc3ncc(C(F)(F)F)c(Nc4ccc5[nH]ccc5c4)n3)cc2)CC1`: the figures for the IC50 in test [4], in test [1] and in test [2] were 102 nM, 121 nM and over 1000 nM, respectively.
Turning to `C=CC(=O)Nc1cc(Nc2ncc(Br)c(Nc3ccc4c(c3)CCC4)n2)ccc1N(C)CCN(C)C`, the half-maximal inhibitory concentration (IC50) in test [1] turned out to be 0.6 nM; in test [2], 26.2 nM; in test [5], 106 nM; in test [6] it was 256 nM.
With `C=CC(=O)Nc1cccc(Oc2nc(Nc3ccc(N4CCN(C)CC4)cc3OC)ncc2Cl)c1`, the figures for the half-maximal inhibitory concentration (IC50) in test [5] and in test [6] were 128 nM and 1300 nM, respectively.
Regarding `C=CC(=O)Nc1cc(Nc2nccc(-c3cn(C)c4ccccc34)n2)c(OC)cc1N(C)CCN(C)C` [OSIMERTINIB], the results for the half-inhibitory concentration (IC50) in test [5] and in test [6] were […] and […], respectively.
On to `C=CC(=O)Nc1cc(Nc2ncc(Br)c(Nc3ccc4c(c3)CCC4)n2)ccc1N1CCN(C)CC1`, for which the IC50 in test [1] was determined as 27.7 nM; in test [2], 466 nM; in test [5], 306 nM; in test [6], 135 nM.
For the molecule `CN1CCN(c2ccc(Nc3ncc(Br)c(Nc4ccc5[nH]c(Cc6cccc(F)c6)cc5c4)n3)cc2)CC1`, the values for the IC50 in test [1] and in test [2] were 49 nM and 325 nM, respectively. In addition, in test [3], the Ratio IC50 came to 7.
Take `CN1CCN(c2ccc(Nc3ncc(F)c(Nc4ccc5[nH]ccc5c4)n3)cc2)CC1`: the IC50 in test [4] was 232 nM; in test [1] it was 181 nM; in test [2] it was over 1000 nM.
Consider `CN1CCN(c2ccc(Nc3ncc(Br)c(Nc4ccc5cn[nH]c5c4)n3)cc2)CC1`, for which the IC50 in test [1] worked out at 43 nM; in test [2] it was 1100 nM. Also, in test [3], the Ratio IC50 turned out to be 26.
As to `CN1CCN(c2ccc(Nc3ncc([N+](=O)[O-])c(Nc4ccc5[nH]ccc5c4)n3)cc2)CC1`, the IC50 in test [4] is over 1000 nM; in test [1], 906 nM; in test [2] it was over 1000 nM.
